pIC50: −log10 of the molar value. Blank lines part the entries; values can stand above or below the compound they belong to. Active and inactive are the calls of the source. The calls are words filed in the database; no cut-off is given here.
Assays:
[1] = molecular target: Histone deacetylase (Homo sapiens) (UniProt Q13547+O15379+Q9UBN7+Q92769+Q9UQL6+Q8WUI4+Q9BY41+Q96DB2+P56524+Q9UKV0+Q969S8); assay: Competitive inhibition of HDAC in human HeLa cells using Boc-acetyl-lysine-AMC as substrate at 25 to 50 uM incubated for 30 mins in dark by Lineweaver-Burk plot analysis; assay type: cell-based
Histone deacetylase [2] = assay type: cell-based, Homo sapiens; details: hela
Mus musculus [3] = assay: Antiinflammatory activity in ICR mouse model of LPS-induced endotoxemia assessed as inhibition of LPS-induced TNF-alpha mRNA expression in liver at 10 mg/kg, ip administered 2 hrs before and immediately after LPS injection by RT-PCR method; assay type: functional, organism-based
Procedure, shortened: (§1)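 Male ICR mice (27–29 g) given LPS; drug i.p. in 5% DMSO/saline 2 h before and immediately after LPS. Liver collected 6 h after LPS. Total RNA extracted and reverse-transcribed to cDNA; TNF-α and IL-6 mRNA measured by real-time RT-PCR relative to vehicle control.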

Histone deacetylase 9 = Histone deacetylase 9 (Homo sapiens, UniProt Q9UKV0); assay: Inhibition of human recombinant HDAC9 using trifluoroacetyl lysine as substrate
Sequence of Histone deacetylase 9 (Q9UKV0 whole entry): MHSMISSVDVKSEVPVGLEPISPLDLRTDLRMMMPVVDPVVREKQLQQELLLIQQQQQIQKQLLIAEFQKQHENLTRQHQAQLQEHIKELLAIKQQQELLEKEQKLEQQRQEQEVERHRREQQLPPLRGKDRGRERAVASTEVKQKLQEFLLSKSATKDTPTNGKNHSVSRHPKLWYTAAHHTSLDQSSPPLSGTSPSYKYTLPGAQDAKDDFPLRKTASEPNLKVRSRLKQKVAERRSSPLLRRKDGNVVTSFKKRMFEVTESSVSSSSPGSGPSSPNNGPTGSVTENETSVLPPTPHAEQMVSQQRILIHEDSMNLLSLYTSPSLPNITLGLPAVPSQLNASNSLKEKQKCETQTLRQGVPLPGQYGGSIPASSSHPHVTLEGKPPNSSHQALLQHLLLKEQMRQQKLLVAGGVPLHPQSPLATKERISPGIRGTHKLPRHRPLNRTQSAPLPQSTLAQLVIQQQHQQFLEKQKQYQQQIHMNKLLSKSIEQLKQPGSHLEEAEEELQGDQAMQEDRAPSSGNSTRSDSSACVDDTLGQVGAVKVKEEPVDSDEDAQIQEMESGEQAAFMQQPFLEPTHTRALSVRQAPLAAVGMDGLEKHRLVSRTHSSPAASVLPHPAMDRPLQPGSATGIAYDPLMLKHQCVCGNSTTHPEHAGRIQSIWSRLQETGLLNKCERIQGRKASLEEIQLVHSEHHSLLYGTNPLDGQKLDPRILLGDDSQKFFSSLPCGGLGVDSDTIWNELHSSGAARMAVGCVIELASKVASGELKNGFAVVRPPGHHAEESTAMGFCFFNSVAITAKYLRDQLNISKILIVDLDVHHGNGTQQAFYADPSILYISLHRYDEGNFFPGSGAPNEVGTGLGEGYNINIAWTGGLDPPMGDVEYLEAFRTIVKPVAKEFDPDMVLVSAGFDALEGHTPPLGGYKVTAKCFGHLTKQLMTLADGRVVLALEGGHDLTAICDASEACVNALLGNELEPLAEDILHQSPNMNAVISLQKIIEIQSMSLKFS

[4] = molecular target: Histone deacetylase 3/Nuclear receptor corepressor 2 (HDAC3/NCoR2) (Homo sapiens, UniProt O15379); assay type: cell-based
Sequence of Histone deacetylase 3/Nuclear receptor corepressor 2 (HDAC3/NCoR2) (O15379 whole entry): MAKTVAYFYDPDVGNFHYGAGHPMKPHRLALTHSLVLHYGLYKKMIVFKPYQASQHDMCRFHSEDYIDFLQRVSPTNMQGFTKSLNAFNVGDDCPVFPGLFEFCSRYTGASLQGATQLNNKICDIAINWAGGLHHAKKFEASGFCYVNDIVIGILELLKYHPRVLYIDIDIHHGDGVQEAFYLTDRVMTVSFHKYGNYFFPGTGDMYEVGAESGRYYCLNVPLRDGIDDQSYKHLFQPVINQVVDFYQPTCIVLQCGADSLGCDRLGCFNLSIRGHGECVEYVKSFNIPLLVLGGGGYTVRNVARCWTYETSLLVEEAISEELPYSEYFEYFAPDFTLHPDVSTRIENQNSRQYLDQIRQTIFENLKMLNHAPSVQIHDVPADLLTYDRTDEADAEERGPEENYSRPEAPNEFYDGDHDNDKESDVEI
Sequence of Histone deacetylase 3/Nuclear receptor corepressor 2 (HDAC3/NCoR2) (Q9Y618 whole entry, further chain): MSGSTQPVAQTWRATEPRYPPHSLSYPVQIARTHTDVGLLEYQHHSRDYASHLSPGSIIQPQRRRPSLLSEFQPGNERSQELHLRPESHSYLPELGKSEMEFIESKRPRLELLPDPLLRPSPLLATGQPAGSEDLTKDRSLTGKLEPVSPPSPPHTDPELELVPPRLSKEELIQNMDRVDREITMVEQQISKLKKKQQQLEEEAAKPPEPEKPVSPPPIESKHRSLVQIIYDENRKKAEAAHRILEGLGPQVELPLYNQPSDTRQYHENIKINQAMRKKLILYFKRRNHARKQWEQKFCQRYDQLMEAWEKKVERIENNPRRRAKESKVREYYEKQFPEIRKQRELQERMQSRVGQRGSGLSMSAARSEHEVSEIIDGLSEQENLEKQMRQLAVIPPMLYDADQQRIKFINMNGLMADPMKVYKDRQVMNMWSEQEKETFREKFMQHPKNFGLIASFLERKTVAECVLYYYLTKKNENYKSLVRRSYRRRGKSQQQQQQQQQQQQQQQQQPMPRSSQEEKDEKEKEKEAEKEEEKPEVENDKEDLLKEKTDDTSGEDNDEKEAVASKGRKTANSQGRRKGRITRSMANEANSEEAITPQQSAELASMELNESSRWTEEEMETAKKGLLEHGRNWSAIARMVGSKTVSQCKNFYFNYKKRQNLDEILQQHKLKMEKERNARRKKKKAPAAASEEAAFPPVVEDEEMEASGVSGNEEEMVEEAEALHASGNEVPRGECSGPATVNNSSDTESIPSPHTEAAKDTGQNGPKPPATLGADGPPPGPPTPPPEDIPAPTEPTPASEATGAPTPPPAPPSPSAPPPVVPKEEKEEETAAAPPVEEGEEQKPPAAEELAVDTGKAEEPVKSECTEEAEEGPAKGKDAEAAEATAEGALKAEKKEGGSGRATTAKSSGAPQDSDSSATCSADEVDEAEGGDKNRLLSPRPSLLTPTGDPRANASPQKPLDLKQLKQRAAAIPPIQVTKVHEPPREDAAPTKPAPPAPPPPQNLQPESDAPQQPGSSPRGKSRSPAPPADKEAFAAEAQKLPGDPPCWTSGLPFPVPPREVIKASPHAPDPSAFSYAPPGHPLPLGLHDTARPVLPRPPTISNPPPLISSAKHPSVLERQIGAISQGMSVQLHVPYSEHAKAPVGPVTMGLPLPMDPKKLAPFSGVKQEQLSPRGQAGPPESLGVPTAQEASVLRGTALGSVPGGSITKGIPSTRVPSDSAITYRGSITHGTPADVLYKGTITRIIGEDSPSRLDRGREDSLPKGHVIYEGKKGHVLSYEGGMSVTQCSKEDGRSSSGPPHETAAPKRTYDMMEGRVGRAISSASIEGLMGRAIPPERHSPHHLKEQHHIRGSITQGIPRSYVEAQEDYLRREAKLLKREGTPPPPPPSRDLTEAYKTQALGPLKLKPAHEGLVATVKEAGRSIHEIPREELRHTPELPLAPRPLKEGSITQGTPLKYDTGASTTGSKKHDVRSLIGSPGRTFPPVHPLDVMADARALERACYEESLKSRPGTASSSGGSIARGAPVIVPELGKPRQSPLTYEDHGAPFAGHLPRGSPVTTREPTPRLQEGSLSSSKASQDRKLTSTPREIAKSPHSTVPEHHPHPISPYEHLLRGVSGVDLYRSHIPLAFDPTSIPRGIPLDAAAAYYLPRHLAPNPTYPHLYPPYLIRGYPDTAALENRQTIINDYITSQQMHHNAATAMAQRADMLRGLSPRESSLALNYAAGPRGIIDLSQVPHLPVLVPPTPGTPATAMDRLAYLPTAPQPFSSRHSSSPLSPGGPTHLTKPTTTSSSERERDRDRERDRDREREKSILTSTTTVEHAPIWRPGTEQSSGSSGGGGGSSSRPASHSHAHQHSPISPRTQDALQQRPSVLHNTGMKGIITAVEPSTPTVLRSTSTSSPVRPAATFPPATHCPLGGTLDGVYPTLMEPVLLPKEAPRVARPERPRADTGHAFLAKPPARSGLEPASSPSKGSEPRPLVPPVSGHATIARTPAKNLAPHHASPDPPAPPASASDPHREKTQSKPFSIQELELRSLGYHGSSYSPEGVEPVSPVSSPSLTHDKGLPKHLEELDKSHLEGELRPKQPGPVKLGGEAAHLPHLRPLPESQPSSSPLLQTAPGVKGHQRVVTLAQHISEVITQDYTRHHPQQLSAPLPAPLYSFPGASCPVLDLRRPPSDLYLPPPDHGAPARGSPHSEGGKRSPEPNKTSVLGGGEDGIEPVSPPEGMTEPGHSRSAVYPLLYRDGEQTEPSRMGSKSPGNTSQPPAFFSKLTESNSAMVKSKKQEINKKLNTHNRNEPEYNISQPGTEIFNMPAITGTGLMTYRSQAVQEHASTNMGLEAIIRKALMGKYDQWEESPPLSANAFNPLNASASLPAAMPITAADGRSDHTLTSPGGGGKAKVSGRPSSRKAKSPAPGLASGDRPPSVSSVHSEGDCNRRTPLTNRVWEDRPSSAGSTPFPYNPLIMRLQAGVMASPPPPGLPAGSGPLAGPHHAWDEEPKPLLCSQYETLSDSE

HeLa = assay: Cytotoxicity against human HeLa cells by MTS assay; assay type: cell-based
[5] = molecular target: T1, Protein deacetylase HDAC6 (Homo sapiens, UniProt Q9UBN7); assay: Inhibition of recombinant human HDAC6 using Fluor de Lys-SIRT1 as substrate incubated for 15 mins by fluorescence assay
T1 sequence (Q9UBN7 whole entry): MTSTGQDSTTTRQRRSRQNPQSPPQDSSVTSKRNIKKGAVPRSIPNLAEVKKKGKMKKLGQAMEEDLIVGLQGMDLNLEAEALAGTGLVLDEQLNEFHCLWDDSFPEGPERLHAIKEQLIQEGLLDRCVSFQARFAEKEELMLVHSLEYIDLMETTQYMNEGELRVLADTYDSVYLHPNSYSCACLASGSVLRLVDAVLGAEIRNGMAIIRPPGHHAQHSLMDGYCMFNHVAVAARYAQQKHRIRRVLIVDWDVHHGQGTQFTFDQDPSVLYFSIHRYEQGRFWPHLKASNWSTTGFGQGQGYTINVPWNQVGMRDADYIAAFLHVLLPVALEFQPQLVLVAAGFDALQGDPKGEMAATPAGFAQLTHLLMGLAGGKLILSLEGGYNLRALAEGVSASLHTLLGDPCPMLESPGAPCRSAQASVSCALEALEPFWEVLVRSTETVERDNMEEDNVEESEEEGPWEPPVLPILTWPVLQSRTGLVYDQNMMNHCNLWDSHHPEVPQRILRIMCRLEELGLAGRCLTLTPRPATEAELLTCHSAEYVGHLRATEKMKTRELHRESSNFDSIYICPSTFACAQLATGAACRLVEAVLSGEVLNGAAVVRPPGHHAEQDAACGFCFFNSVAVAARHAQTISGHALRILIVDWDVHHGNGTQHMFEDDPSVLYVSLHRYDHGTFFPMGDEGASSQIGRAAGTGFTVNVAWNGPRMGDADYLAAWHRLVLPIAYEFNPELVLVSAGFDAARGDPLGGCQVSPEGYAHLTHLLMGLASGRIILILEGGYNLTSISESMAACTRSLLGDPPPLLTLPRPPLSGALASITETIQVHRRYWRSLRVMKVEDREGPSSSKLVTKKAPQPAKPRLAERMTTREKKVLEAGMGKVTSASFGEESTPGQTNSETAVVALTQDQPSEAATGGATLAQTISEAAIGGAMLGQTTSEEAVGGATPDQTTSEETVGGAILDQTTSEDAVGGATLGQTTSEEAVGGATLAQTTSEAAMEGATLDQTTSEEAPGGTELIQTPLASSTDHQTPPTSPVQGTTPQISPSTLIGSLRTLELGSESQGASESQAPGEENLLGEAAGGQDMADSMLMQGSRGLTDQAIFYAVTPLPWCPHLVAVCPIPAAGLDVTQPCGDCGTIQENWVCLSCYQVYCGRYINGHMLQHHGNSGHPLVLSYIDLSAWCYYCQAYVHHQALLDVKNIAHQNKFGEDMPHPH

[6] = molecular target: T1, Protein deacetylase HDAC6; assay: Inhibition of full length human recombinant N-terminal GST-tagged HDAC6 (1 to 1215 residues) expressed in sf9 cells using RHK-K(Ac)-AMC as substrate incubated for 90 mins by fluorescence assay
RAW264.7 [7] = assay: Antiinflammatory activity in mouse RAW264.7 cells assessed as inhibition of LPS-induced IL-6 production at 0.5 to 2.5 uM relative to control; assay type: functional
[8] = molecular target: T2, Polyamine deacetylase HDAC10 (Homo sapiens, UniProt Q969S8); assay: Inhibition of human recombinant HDAC10 using RHK-K(Ac)-AMC as substrate
T2 sequence (Q969S8 whole entry): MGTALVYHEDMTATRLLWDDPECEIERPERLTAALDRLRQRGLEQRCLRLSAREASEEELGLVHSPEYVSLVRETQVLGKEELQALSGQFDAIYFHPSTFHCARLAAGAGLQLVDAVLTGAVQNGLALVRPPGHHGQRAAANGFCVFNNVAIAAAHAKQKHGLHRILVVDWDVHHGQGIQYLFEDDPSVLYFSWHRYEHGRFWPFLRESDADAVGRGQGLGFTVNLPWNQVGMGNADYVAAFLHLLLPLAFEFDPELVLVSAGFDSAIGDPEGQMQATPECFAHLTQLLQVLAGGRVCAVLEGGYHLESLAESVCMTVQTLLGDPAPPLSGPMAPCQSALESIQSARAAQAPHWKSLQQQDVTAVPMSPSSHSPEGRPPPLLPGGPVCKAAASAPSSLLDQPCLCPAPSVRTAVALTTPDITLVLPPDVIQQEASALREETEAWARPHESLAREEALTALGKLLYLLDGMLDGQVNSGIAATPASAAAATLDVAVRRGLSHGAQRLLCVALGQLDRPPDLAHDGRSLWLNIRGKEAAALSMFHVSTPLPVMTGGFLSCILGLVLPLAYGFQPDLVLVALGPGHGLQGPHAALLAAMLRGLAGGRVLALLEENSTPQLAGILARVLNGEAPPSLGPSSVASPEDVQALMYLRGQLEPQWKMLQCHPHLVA

Histone deacetylase 8 = molecular target: T3, Histone deacetylase 8 (Homo sapiens, UniProt Q9BY41); assay: Inhibition of human recombinant C-terminal His-tagged HDAC8 (1 to 377 residues) expressed in insect cells using RHK-K(Ac)-K(Ac)-AMC as substrate incubated for 60 mins by fluorescence assay
T3 sequence (Q9BY41 whole entry): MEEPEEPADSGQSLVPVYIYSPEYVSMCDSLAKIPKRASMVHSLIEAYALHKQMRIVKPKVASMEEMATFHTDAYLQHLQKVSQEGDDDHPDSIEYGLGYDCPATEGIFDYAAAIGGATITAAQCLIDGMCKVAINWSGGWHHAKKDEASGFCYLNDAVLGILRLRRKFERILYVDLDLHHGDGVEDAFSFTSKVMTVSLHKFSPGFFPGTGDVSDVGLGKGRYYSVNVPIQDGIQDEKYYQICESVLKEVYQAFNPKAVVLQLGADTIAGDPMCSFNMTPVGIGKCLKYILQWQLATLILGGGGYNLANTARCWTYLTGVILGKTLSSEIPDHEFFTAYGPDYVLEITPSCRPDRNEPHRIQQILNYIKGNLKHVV

Histone deacetylase 1 [9] = molecular target: T4, Histone deacetylase 1 (Homo sapiens, UniProt Q13547); assay: Inhibition of full length human recombinant C-terminal FLAG-His-tagged HDAC1 (1 to 482 residues) expressed in Sf21 cells using RHK-K(Ac)-AMC as substrate incubated for 60 mins by fluorescence assay
T4 sequence (Q13547 whole entry, the tested form may be a part): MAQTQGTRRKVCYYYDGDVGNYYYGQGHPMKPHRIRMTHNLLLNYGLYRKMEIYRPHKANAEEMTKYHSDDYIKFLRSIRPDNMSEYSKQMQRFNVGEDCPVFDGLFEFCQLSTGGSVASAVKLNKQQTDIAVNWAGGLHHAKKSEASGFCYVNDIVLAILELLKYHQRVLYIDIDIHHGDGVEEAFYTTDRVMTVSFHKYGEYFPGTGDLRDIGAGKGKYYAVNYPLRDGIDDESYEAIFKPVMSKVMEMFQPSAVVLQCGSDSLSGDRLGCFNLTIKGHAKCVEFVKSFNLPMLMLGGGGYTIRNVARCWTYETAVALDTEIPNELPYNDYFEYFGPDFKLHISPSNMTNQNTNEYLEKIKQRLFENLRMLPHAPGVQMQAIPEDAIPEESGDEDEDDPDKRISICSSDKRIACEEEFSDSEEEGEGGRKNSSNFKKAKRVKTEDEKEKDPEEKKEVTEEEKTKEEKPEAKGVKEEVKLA

Mus musculus [10] = assay: Antiinflammatory activity in ICR mouse model of LPS-induced endotoxemia assessed as inhibition of LPS-induced IL-6 mRNA expression in liver at 10 mg/kg, ip administered 2 hrs before and immediately after LPS injection by RT-PCR method; assay type: functional, organism-based; procedure, shortened: as §1
Histone deacetylase 2 = Histone deacetylase 2 (Homo sapiens, UniProt Q92769); assay: Inhibition of full length human recombinant C-terminal GST-tagged HDAC2 (1 to 488 residues) expressed in insect cells using RHK-K(Ac)-AMC as substrate incubated for 60 mins by fluorescence assay
Sequence of Histone deacetylase 2 (Q92769 whole entry, the tested form may be a part): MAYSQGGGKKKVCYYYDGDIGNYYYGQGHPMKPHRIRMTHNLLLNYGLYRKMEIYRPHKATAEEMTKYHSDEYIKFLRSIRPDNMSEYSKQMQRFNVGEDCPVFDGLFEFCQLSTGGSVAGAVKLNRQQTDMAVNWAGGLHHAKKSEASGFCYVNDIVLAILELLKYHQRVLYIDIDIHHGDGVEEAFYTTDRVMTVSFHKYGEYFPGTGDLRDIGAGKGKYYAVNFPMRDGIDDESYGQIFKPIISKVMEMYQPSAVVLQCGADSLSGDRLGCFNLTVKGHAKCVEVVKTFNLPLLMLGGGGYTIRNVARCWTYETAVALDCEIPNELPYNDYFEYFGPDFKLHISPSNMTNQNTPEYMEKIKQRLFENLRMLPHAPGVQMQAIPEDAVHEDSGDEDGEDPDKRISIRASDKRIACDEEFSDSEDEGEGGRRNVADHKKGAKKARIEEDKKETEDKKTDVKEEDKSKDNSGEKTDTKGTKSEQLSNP

Histone deacetylase 7 = molecular target: T5, Histone deacetylase 7 (Homo sapiens, UniProt Q8WUI4); assay: Inhibition of human recombinant N-terminal GST-tagged HDAC7 (518 to 991 residues) expressed in insect cells using Boc-K(TFA)-AMC as substrate incubated for 60 mins by fluorescence assay
T5 sequence (Q8WUI4 whole entry): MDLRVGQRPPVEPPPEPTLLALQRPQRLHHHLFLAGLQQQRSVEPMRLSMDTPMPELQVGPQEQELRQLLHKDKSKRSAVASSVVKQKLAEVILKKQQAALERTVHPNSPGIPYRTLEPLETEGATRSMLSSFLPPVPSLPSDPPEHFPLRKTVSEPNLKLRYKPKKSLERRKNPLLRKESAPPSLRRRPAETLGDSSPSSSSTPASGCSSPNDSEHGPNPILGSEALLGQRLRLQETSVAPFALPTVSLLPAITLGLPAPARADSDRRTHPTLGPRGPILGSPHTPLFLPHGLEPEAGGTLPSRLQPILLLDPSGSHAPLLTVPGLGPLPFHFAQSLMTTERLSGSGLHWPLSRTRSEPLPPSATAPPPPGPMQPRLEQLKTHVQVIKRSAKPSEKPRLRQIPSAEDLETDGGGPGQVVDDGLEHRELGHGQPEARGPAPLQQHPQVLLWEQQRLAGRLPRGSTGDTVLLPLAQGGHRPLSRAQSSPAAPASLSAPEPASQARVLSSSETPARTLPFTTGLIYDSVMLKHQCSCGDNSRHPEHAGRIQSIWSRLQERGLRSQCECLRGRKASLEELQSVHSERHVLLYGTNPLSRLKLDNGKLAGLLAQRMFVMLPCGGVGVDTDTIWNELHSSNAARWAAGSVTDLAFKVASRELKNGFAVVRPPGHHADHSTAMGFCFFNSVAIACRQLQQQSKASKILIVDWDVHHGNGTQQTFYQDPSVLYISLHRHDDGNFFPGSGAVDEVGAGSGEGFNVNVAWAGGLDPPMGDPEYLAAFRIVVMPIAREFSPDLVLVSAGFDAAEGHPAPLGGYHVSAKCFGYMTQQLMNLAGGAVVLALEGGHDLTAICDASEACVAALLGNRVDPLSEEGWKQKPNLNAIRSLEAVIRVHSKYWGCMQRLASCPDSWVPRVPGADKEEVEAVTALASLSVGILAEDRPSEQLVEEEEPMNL

Mus musculus [11] = assay: Anti-sepsis activity in ICR mouse model of LPS-induced endotoxemia assessed as increase in survival rate at 20 mg/kg, ip administered 2 hrs before and immediately after LPS injection measured up to 10 days; assay type: functional
Procedure, shortened: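 Male ICR mice (27–29 g), LPS from E. coli O111:B4. Dosing was i.p. in vehicle (5% DMSO in saline) at 5, 10 or 20 mg/kg, given 2 h before and immediately after LPS. Groups were vehicle control, LPS, and LPS plus drug. Survival was followed up to 10 days and compared by log-rank analysis.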

Histone deacetylase 4 = Histone deacetylase 4 (Homo sapiens, UniProt P56524); assay: Inhibition of human recombinant N-terminal GST-tagged C-terminal His-tagged HDAC4 (627 to 1084 residues) expressed in insect cells using Boc-K(TFA)-AMC as substrate incubated for 60 mins by fluorescence assay
RAW264.7 [12] = assay: Antiinflammatory activity in mouse RAW264.7 cells assessed as inhibition of LPS-induced TNF-alpha production at 0.5 to 2.5 uM relative to control; assay type: functional
Histone deacetylase [13] = assay: Inhibition of HDAC in human HeLa cells using Boc-acetyl-lysine-AMC as substrate incubated for 24 hrs by fluorometric assay; assay type: cell-based
Histone deacetylase 5 = Histone deacetylase 5 (Homo sapiens, UniProt Q9UQL6); assay: Inhibition of human recombinant C-terminal His-tagged HDAC5 (657 to 1123 residues) expressed in insect cells using Boc-K(TFA)-AMC as substrate incubated for 60 mins by fluorescence assay
Histone deacetylase 11 = molecular target: T6, Histone deacetylase 11 (Homo sapiens, UniProt Q96DB2); assay: Inhibition of human recombinant N-terminal His-tagged HDAC11 (1 to 347 residues) expressed in insect cells/baculovirus expression system using RHK-K(Ac)-AMC as substrate by fluorescence assay
T6 sequence (Q96DB2 whole entry): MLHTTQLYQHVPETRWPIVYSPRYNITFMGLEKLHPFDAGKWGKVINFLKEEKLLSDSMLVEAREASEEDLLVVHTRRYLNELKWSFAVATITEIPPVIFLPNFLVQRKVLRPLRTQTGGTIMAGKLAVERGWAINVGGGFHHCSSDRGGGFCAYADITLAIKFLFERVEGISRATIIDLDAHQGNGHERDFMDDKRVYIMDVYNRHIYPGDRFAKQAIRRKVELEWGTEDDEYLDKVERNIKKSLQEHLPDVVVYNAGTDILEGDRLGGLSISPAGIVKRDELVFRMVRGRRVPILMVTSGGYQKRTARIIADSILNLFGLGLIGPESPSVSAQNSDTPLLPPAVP

Histone deacetylase 1 [14] = molecular target: T4, Histone deacetylase 1; details: HeLa, 10 uM
Histone deacetylase 1 [15] = molecular target: T4, Histone deacetylase 1
RAW264.7 [16] = assay: Antiinflammatory activity in mouse RAW264.7 cells assessed as inhibition of LPS-induced NO production at 0.5 to 2.5 uM relative to control; assay type: functional

inhibition [1]: Active
IC50 (Histone deacetylase [2]): 19.18 µM
SMILES: O=C(CCS/C=C/c1ccccc1)NCCSCc1ccco1

inhibition [1]: Active
IC50 (Histone deacetylase [2]): 29.8 µM
SMILES: Cc1ncsc1CCn1cc(NC(=O)CCS/C=C\c2ccccc2)cn1

IC50 (Histone deacetylase [2]): 3.7 µM
SMILES: O=C(CCS/C=C/c1ccccc1)NO

SMILES: O=C(CCCc1csc(/C=C/c2ccccc2)n1)NO
inhibition (Mus musculus [3]): Active
IC50 (Histone deacetylase 9): Not Active
pIC50 [4]: 4.75
pIC50 (HeLa): 4.28
pIC50 [5]: 6.70
pIC50 [6]: 6.25
inhibition (INH) (RAW264.7 [7]): 50%
pIC50 [8]: 4.11
pIC50 (Histone deacetylase 8): 5.81
pIC50 (Histone deacetylase 1 [9]): < 5.00
inhibition (Mus musculus [10]): Active
pIC50 (Histone deacetylase 2): < 5.00
IC50 (Histone deacetylase 7): Not Active
Activity (Mus musculus [11]): 40%
pIC50 (Histone deacetylase 4): 4.70
inhibition (INH) (RAW264.7 [12]): 50%
IC50 (Histone deacetylase [13]): 0.37 µM
pIC50 (Histone deacetylase 5): 4.58
pIC50 (Histone deacetylase 11): 4.48
inhibition (Histone deacetylase 1 [14]): inactive
IC50 (Histone deacetylase [2]): 1.48 µM
pIC50 (Histone deacetylase 1 [15]): 4.86
inhibition (INH) (RAW264.7 [16]): 50%
